Source: PubChem BioAssay (several laboratories)
HKDC1 inhibitor: HKDC1 hexokinase inhibitors, primary screen, biochemical, fluorescence, uHTS; Q2TB90; recombinant HKDC1, G6PDH/diaphorase resazurin coupled fluorescence; inhibition, % at 20 µM; 0.16% of 340,000 active; AID 493160, 2011;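 active means inhibition above about 35% when tested at 20 µM, limit read from the data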;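 further: plate controls were DMSO wells with enzyme for no effect and DMSO wells lacking enzyme for full effect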
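Test system: Recombinant HKDC1 (HK5) hexokinase enzyme, produced in-house | Input: HKDC1 at 5 µg/mL | Buffer or medium: Tris pH 8.0 buffer with MgCl2, Tween-20, BSA, BME | Schedule: 90 min reaction incubation at room temperature, dark | Technique: Resazurin-to-resorufin fluorescence via G6PDH and diaphorase coupling, 525/613 nm | Controls: DMSO wells with and without enzyme mix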
aDG glyco up: activators of alpha-DG glycosylation, primary screen, uHTS, Pro5-aDG cells, AlphaScreen. alpha-DG glycosylation AlphaScreen (IIH6); 0% Pro5, 100% B10-LARGE cell signal. activation, % at 10 µM. 0.22% of 360,000 active. AID 624168, 2012;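 active means activation of at least 8% versus controls, or a plate z-score of at least 8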;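 further: Pro5 are CHO cells carrying HIG-tagged alpha-DG that lacks glycosylation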
PfG6PD inh: PfG6PD enzyme inhibitors, primary screen, biochemical, fluorescence intensity, uHTS | 0.78% of 350,000 active | AID 504690, 2011 | glucose-6-phosphate dehydrogenase-6-phosphogluconolactonase (Plasmodium falciparum 3D7) | inhibition, % at 20 µM | PfGluPho enzyme, NADPH resazurin-diaphorase fluorescence;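 active means inhibition reaching at least a set limit at 20 µM in the primary screen, cut at about 59% in these data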;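 further: 0% = DMSO wells with substrate and 100% = DMSO wells lacking glucose-6-phosphate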
Beta2AR agonist: beta2AR agonists driving receptor internalization, primary screen, cell-based, FAP fluorogen, flow cytometry. Beta-2 adrenergic receptor (Homo sapiens), P07550. Am2.2-beta2AR cells. response, % (concentration not given with the values). 0.43% of 340,000 active. AID 504454, 2011;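 active means response above a set limit, near 3 SD of response in nonfluorescent compounds, cut at about 42% in these data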
Target sequence (P07550 whole entry, looked up): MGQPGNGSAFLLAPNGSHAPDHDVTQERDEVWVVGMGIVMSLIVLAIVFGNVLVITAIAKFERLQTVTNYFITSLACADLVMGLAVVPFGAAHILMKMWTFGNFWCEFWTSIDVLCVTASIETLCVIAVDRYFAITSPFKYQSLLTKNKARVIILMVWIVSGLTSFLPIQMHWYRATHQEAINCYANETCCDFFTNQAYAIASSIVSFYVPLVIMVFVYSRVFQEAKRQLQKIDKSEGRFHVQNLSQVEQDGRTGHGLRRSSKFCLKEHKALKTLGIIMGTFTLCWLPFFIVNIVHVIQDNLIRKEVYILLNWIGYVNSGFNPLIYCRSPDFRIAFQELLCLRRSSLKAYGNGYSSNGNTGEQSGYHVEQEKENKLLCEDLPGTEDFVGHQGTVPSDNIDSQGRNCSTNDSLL
Cardio protect: cardioprotection against H2O2-induced cell death, primary screen, uHTS, H9c2 cells, ATPLite luminescence; protection from H2O2 cell death, % at 20 µM; 0.63% of 360,000 active; H9c2 cardiomyocytes, H2O2 injury protection, 2 h;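 active means compounds giving at least 50% protection of heart cells from peroxide-induced death in the single-dose screen, raw or plate-pattern-corrected value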;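 further: 0% = DMSO wells with peroxide and 100% = DMSO wells without peroxide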
UCH37 inh: inhibitors of human UCH37 deubiquitinase, primary screen, biochemical, Ub-AMC cleavage, fluorescence | Ubiquitin carboxyl-terminal hydrolase isozyme L5 (Homo sapiens), Q9Y5K5 | inhibition, % (concentration not given with the values) | purified proteasome/UCH37 | AID 588478, 2011 | 0.33% of 330,000 active;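 active means mean inhibition over replicate wells above about 20%, limit read from the data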;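 further: 0% = compound-free wells with enzyme and 100% = wells lacking proteasome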
Target sequence (Q9Y5K5 whole entry, looked up): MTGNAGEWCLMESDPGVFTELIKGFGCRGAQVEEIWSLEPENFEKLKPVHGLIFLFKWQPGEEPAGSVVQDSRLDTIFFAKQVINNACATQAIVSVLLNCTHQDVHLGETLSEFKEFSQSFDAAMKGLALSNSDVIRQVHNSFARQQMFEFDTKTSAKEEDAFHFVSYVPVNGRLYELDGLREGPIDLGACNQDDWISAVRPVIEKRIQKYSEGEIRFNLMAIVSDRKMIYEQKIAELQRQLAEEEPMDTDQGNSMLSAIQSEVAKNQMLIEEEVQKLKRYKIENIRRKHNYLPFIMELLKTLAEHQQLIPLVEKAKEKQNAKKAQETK
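system = Proteasome-associated human UCH37 deubiquitinase | amount = 0.15 nM proteasome as dispensed | medium = pH 7.4 Tris-HCl (50 mM) with ovalbumin, ATP-MgCl2, DTT | incubation = 30 min preincubation with enzyme, 25 min cleavage at room temperature | detection = AMC fluorescence 355/460 nm | read-out basis = percent inhibition | controls = no-proteasome and no-compound wells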
HKDC1 act conf2: HKDC1 hexokinase activators, confirmation, biochemical, single concentration; recombinant HKDC1, G6PDH/diaphorase resazurin fluorescence; hits give low values; 14% of 740 active; inhibition, % at 20 µM; AID 504708, 2011; shares compounds with HKDC1 inhibitor;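 active means inhibition at or below a set negative limit, negative inhibition meaning the enzyme was activated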
B2AR ag CP1: beta2AR agonists via receptor internalization, confirmation, cell-based, FAP fluorogen, flow cytometry, single point, cherry pick 1; shares compounds with Beta2AR agonist; Am2.2-beta2AR cells, FAP surface receptor; hits give low values; percent response (surface receptor), % at 10 µM; 25% of 1,100 active; AID 540358, 2011;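 active means surface receptor percent response at or below 58%, roughly 3 SD from nonfluorescent compounds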
B2AR FAP counter: flagged in Am2.2 fluorescence counterscreen for beta-2AR agonists; shares compounds with Beta2AR agonist; calls only at 10 µM; Am2.2 cells, FAP fluorogen flow cytometry; hits give low values; 1,100 tested, under 10 active;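 active means percent response below a set limit in fluorescence channel 1 and below 50% in channel 8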
PfGluPho conf: PfG6PD inhibitors, hit retest, confirmation, biochemical, fluorescence intensity, single concentration. AID 504753, 2011. inhibition, % at 20 µM. 34% of 2,400 active. recombinant PfGluPho, NADPH-diaphorase-resazurin fluorescence. shares compounds with PfG6PD inh;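 active means inhibition of at least 50% at 20 µM in any single replicate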;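 further: 0% = DMSO with substrate and 100% = DMSO lacking glucose-6-phosphate substrate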
Diaph ctr 10uM: diaphorase inhibitors and chemical oxidizers, confirmation, counter-screen for P. falciparum G6PD inhibitor project, biochemical, fluorescence intensity, 10 µM NADPH; shares compounds with PfG6PD inh; diaphorase-coupled resazurin reduction, NADPH 10 uM; inhibition, % at 20 µM; 39% of 820 active; AID 504862, 2011;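 active means average inhibition reaching 50% or more with the compound at 20 µM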;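 further: resorufin red fluorescence formed as diaphorase reduces resazurin using NADPH; 0% = DMSO with enzyme and 100% = DMSO without enzyme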
Diaph ctr 30uM: diaphorase inhibitors and chemical oxidizers, confirmation, counter-screen for P. falciparum G6PD inhibitor project, biochemical, fluorescence intensity, 30 µM NADPH; shares compounds with PfG6PD inh; Diaphorase/resazurin coupled assay, resorufin fluorescence; inhibition, % at 20 µM; 29% of 820 active; AID 504863, 2011;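 active means inhibition averaging 50% or more, tested at 20 µM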;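 further: 0% = DMSO with enzyme and 100% = DMSO wells lacking diaphorase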
* hit, by the source's call; i = inactive; · = not tested or not shown. An excerpt weighted towards active compounds, which were near 2.1% of everything screened.

SMILES | HKDC1 inhibitor | aDG glyco up | PfG6PD inh | Beta2AR agonist | Cardio protect | UCH37 inh | HKDC1 act conf2 | PfGluPho conf | others
O=C(Nc1ccc(-c2cccc(F)c2)cc1)C1CCCN(Cc2ccccn2)C1 (stereo not drawn) | 0 | 2 | 9 | 0 | -2 | 2 | · | · | B2AR ag CP1=110;B2AR FAP counter=i
O=C(CNC(=O)c1ccncc1)N/N=C/c1ccc(O)cc1O | -41 | 0 | -13 | 7 | 12 | · | -25 | ·
CC(C)c1nc2oc3c(NCc4ccccn4)ncnc3c2c2c1COC(C)(C)C2 | 35* | 0 | 65* | -4 | 12 | -13 | -4 | 28
COc1ccc(C2/C=C\CN(C(=O)c3ccccc3)[C@H](Cc3ccccc3)C(=O)N2Cc2ccc(F)cc2)cc1 (stereo partly drawn) | -1 | 0 | 17 | 12 | 1 | 3 | · | · | B2AR ag CP1=105;B2AR FAP counter=i
O=C(O)[C@@H](c1ccccc1)N1Cc2ccccc2C1=O | 52* | 0 | -4 | 5 | -3 | 8 | 44 | ·
CCOC(=O)c1c(C)[nH]c(C2=NNC(=Nc3ccc(OCC)cc3)SC2)c1C | -137 | 0 | 20 | 12 | -8 | 6 | -122* | ·
Cc1ccc(OCc2nnc(NC(=O)c3ccco3)s2)cc1 | -3 | 0 | -22 | -28 | -5 | 4 | · | ·
CCCCCCCCCCn1c2c(c(=N)c3c1CCC3)CCC2 | -2 | 1 | -3 | 13 | -21 | 11 | · | ·
COc1cccc(C(=O)Nc2ccc(NC(=O)c3ccco3)nc2)c1 | 5 | 0 | -2 | -10 | 2 | 4 | · | ·
COCCCN1C(=O)CSC1=NS(=O)(=O)c1ccccc1 | · | · | · | · | · | 1 | · | ·
CN(C)c1ncc(C2=C(Cl)C(=O)C(N3CCCC3)=C(Cl)C2=O)s1 | 35* | 0 | 91* | 76* | -17 | -147 | 20 | 98* | Diaph ctr 10uM=35;Diaph ctr 30uM=30
Cc1ccc(NC(=S)NN=Cc2ccc([N+](=O)[O-])s2)cc1 | · | · | · | · | · | 8 | · | ·
CNC(=S)N/N=C(\C)c1ccc(Cl)s1 | -5 | 1 | -4 | -3 | -5 | · | · | · | B2AR ag CP1=103;B2AR FAP counter=i
CCc1ccc(S(=O)(=O)/N=C2\C=C(Nc3cccc(C(=O)O)c3)C(=O)c3ccccc32)cc1 | 53* | 0 | 61* | 16 | -22 | · | 65 | 41
COc1nnc(-c2ccc(C)c(S(=O)(=O)NC(C)(C)CO)c2)c2ccccc12 | 13 | 0 | -6 | 16 | 4 | 2 | · | ·
O=C(/C=C/c1cccs1)Nc1scc(-c2ccccc2)c1C(=O)O | 81* | 0 | 70* | 1 | -19 | 16 | 58 | 39
CC1(C)Cc2ccccc2C2=NNC(=O)C2=N1 | 53* | 9.0* | 108* | 2 | -29 | i | 37 | 94* | Diaph ctr 10uM=93*;Diaph ctr 30uM=93*
Cc1ccc(-n2c3nc(=O)[nH]c(=O)c-3cc3cc([N+](=O)[O-])ccc32)cc1 | 49* | 0 | 38 | 51* | 10 | -3 | 56 | · | B2AR ag CP1=108;B2AR FAP counter=i
CN(C)Cc1cc(O)c(CN(C)C)cc1O | 47* | 0 | 78* | 3 | 61* | -1 | 70 | 88* | Diaph ctr 10uM=43;Diaph ctr 30uM=17
O=C(N/N=C/c1ccc(O)c2ncccc12)c1cccc(Br)c1 | -36 | 0 | -1 | 4 | -1 | · | -18 | ·
O=C1C(=O)c2c(C(=O)c3ccccc3)coc2-c2ccccc21 | 51* | 0 | 117* | 3 | -18 | 9 | 53 | 107* | Diaph ctr 10uM=94*;Diaph ctr 30uM=100*
CCOC(=O)CSc1nnc(CNc2cccc(Cl)c2)n1-c1ccccc1 | 2 | 0 | -6 | 7 | 5 | 1 | · | ·
CCN(CC)CCNc1cc(C)nc2c1C(=O)C(=O)C=C2N1CCCCC1 | 45* | 1 | 75* | 10 | 12 | 3 | 58 | 47
CCOC(=O)/C(=C\c1cccnc1)C(=O)c1cc(C(C)=O)c(Nc2ccccc2)s1 | 42* | -1 | 66* | 104* | -36 | -5 | 16 | 20
COCc1ccc(CN2CCCC(C(=O)Nc3ccc(-c4cccc(OC)c4)cc3)C2)o1 (stereo not drawn) | -2 | 0 | 13 | 30 | 3 | 4 | · | · | B2AR ag CP1=116;B2AR FAP counter=i
SMILES | HKDC1 inhibitor | aDG glyco up | PfG6PD inh | Beta2AR agonist | Cardio protect | UCH37 inh | HKDC1 act conf2 | PfGluPho conf | others
COc1ccc(-c2csc(NC(=O)CSCc3c(C)noc3C)n2)cc1OC | 35 | 0 | -9 | 16 | 16 | 2 | -33 | ·
Cc1nc([N+](=O)[O-])c(Br)n1CC(=O)c1ccc2ccccc2c1 | 46* | 0 | 0 | 43* | -6 | 1 | 40 | · | B2AR ag CP1=78;B2AR FAP counter=i
COc1ccc(C=c2sc3nc(-c4ccccc4)c(-c4ccccc4)n3c2=O)cc1OC | · | · | · | · | · | 7 | · | ·
COc1cc(C=NNC(=O)C(NC(=O)c2ccccc2)c2n[nH]c(=O)c3ccccc23)ccc1OCC(N)=O (stereo not drawn) | · | · | · | · | · | 1 | · | ·
Cc1ccc(N=c2ssnc2Cl)cc1 | -51 | 0 | 91* | 0 | -20 | 6 | -44* | 43
O=C1C2C(C(=O)N1N=Cc1cccc([N+](=O)[O-])c1)C1C=CC2C12CC2 (stereo not drawn) | · | · | · | · | · | 4 | · | ·
CC(=O)C(=NNc1cccc(Cl)c1)Sc1cccc2cccnc12 | · | · | · | · | · | 7 | · | ·
COc1ccc(C(C)=NNc2nncc3ccccc23)cc1 | · | · | · | · | · | 3 | · | ·
O=C(Nc1ccc(N2CCCC2)cc1)c1cccc(-c2cc3ccccc3oc2=O)c1 | -40 | 0 | 68* | 57* | -6 | -2 | -25* | 58* | Diaph ctr 10uM=-21;Diaph ctr 30uM=-29
Cc1ccc(SC2=C(N(C)C)C(=O)c3ccccc3C2=O)cc1 | 57* | 2 | 65* | 4 | -11 | · | 60 | 14
